Values after ≈ are worked out from the molar mass of the structure shown.
Key:
Assay type in all cases: functional
[1] = tested on: Citrobacter; test: Antibacterial activity against Citrobacter spp. by broth microdilution method
Summary of the method: (§1)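 MICs were determined by CLSI broth microdilution against clinical isolate panels that included aminoglycoside-resistant isolates. […] MIC90 was derived per group and not calculated when n was <10. Imipenem, ceftobiprole, ciprofloxacin and tigecycline MICs were also determined for the resistant isolates.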

[2] = tested on: Escherichia coli; test: Antibacterial activity against Escherichia coli by broth microdilution method; summary of the method: as §1
[3] = tested on: Enterobacter sp.; test: Antibacterial activity against Enterobacter spp. by broth microdilution method; summary of the method: as §1
[4] = tested on: Klebsiella sp.; test: Antibacterial activity against Klebsiella spp. by broth microdilution method; summary of the method: as §1
[5] = tested on: Proteus mirabilis; test: Antibacterial activity against Proteus mirabilis by broth microdilution method; summary of the method: as §1
[6] = Antibacterial activity against indole positive Proteae by broth microdilution method; summary of the method: as §1
[7] = tested on: Serratia sp.; test: Antibacterial activity against Serratia spp. by broth microdilution method; conditions: Serratia sp. (in: enterobacteria); summary of the method: as §1
[8] = tested on: Acinetobacter sp.; test: Antibacterial activity against Acinetobacter spp. by broth microdilution method; summary of the method: as §1
[9] = tested on: Pseudomonas aeruginosa; test: Antibacterial activity against Pseudomonas aeruginosa by broth microdilution method; summary of the method: as §1
[10] = tested on: Staphylococcus sp.; test: Antibacterial activity against Staphylococcus spp. by broth microdilution method; summary of the method: as §1

**Q.** Which results are given for Nc1nc(/C(=N/O)C(=O)N[C@@H]2C(=O)N3C(C(=O)O)=C(/C=C4\CCN([C@@H]5CCNC5)C4=O)CS[C@H]23)ns1 [CEFTOBIPROLE]?
**A.** MIC50 [1]: 1 µg/mL (≈ 1.87 µM); MIC50 [2]: > 32 µg/mL; MIC90 [2]: > 32 µg/mL; MIC50 [3]: > 32 µg/mL; MIC90 [3]: > 32 µg/mL; MIC50 [4]: > 32 µg/mL; MIC90 [4]: > 32 µg/mL; MIC50 [5]: 0.125 µg/mL (≈ 0.234 µM); MIC90 [5]: > 32 µg/mL; MIC50 [6]: > 32 µg/mL; MIC50 [7]: > 32 µg/mL; MIC50 [8]: > 32 µg/mL; MIC90 [8]: > 32 µg/mL; MIC50 [9]: 16 µg/mL (≈ 29.9 µM); MIC90 [9]: > 32 µg/mL

**Q.** Which MIC50 [1] does the source give for O=C(O)c1cn(C2CC2)c2cc(N3CCNCC3)c(F)cc2c1=O [CIPROFLOXACIN] here?
**A.** Its MIC50 is 8 µg/mL (≈ 24.1 µM).

**Q.** And the MIC50 [2]?
**A.** The MIC50 was greater than 16 µg/mL.

**Q.** What about the MIC90 [2] of the same compound?
**A.** Its MIC90 is greater than 16 µg/mL.

**Q.** And the MIC50 [3]?
**A.** Its MIC50 is 1 µg/mL (≈ 3.02 µM).

**Q.** What about the MIC90 [3] of the same compound?
**A.** The MIC90 was greater than 16 µg/mL.

**Q.** And the MIC50 [4]?
**A.** The MIC50 was 16 µg/mL (≈ 48.3 µM).

**Q.** What about the MIC90 [4] of the same compound?
**A.** Its MIC90 is greater than 16 µg/mL.

**Q.** And the MIC50 [5]?
**A.** The MIC50 was 2 µg/mL (≈ 6.04 µM).

**Q.** And the MIC90 [5]?
**A.** Its MIC90 is greater than 16 µg/mL.

**Q.** What about the MIC50 [6] of the same compound?
**A.** The MIC50 was 16 µg/mL (≈ 48.3 µM).

**Q.** And the MIC50 [7]?
**A.** The MIC50 was 4 µg/mL (≈ 12.1 µM).

**Q.** And the MIC50 [10]?
**A.** Its MIC50 is 16 µg/mL (≈ 48.3 µM).

**Q.** What about the MIC90 [10] of the same compound?
**A.** Its MIC90 is greater than 16 µg/mL.

**Q.** What about the MIC50 [8] of the same compound?
**A.** The MIC50 was greater than 16 µg/mL.

**Q.** And the MIC90 [8]?
**A.** The MIC90 was greater than 16 µg/mL.

**Q.** What about the MIC50 [9] of the same compound?
**A.** Its MIC50 is 8 µg/mL (≈ 24.1 µM).

**Q.** And the MIC90 [9]?
**A.** Its MIC90 is greater than 16 µg/mL.

**Q.** For C[C@@H](O)[C@H]1C(=O)N2C(C(=O)O)=C(SCCNC=N)C[C@H]12 [IMIPENEM ANHYDROUS], which MIC50 [1] is on record?
**A.** Its MIC50 is 0.5 µg/mL (≈ 1.67 µM).

**Q.** And the MIC50 [2]?
**A.** Its MIC50 is 0.125 µg/mL (≈ 0.418 µM).

**Q.** And the MIC90 [2]?
**A.** The MIC90 was 0.25 µg/mL (≈ 0.835 µM).

**Q.** What about the MIC50 [3] of the same compound?
**A.** Its MIC50 is 1 µg/mL (≈ 3.34 µM).

**Q.** What about the MIC90 [3] of the same compound?
**A.** The MIC90 was 4 µg/mL (≈ 13.4 µM).

**Q.** And the MIC50 [4]?
**A.** Its MIC50 is 0.25 µg/mL (≈ 0.835 µM).

**Q.** What about the MIC90 [4] of the same compound?
**A.** The MIC90 was greater than 16 µg/mL.

**Q.** What about the MIC50 [5] of the same compound?
**A.** The MIC50 was 4 µg/mL (≈ 13.4 µM).

**Q.** What about the MIC90 [5] of the same compound?
**A.** Its MIC90 is 8 µg/mL (≈ 26.7 µM).

**Q.** What about the MIC50 [6] of the same compound?
**A.** Its MIC50 is 1 µg/mL (≈ 3.34 µM).

**Q.** What about the MIC50 [7] of the same compound?
**A.** Its MIC50 is 1 µg/mL (≈ 3.34 µM).

**Q.** And the MIC50 [8]?
**A.** Its MIC50 is 2 µg/mL (≈ 6.68 µM).

**Q.** And the MIC90 [8]?
**A.** Its MIC90 is greater than 16 µg/mL.

**Q.** What about the MIC50 [9] of the same compound?
**A.** The MIC50 was 4 µg/mL (≈ 13.4 µM).

**Q.** What about the MIC90 [9] of the same compound?
**A.** Its MIC90 is 16 µg/mL (≈ 53.4 µM).
